According to ChEMBL document CHEMBL5058577, “EUbOPEN Chemogenomics Library 2 (Multiplex)” (2022):

System: HEK-293T
Experiment: Multiplex assay against HEK293T
Type: toxicity, cell-based
Conditions: human
How it was run: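 Four dyes were applied at seeding to live cells: Hoechst33342, BioTracker Green Microtubule Cytoskeleton Dye, MitoTracker Red and Annexin V Alexa Fluor 680. Imaging after compound addition used a CQ1 microscope at 37°C and 5% CO2. CellPathfinder machine-learning gating then sorted cells into Hoechst high-intensity objects or normal cells, normal cells into healthy, pyknosed or fragmented nuclei, and pyknosed cells into mitotic or apoptotic, with tubulin, mitochondrial-mass and membrane-permeability phenotypes given as per cents of healthy-nucleus cells.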

[1] = 12 h, 1 µM, compound concentration 1 uM, replicate 1
[2] = 12 h, 1 µM, compound concentration 1 uM, replicate 2
[3] = 12 h, 10 µM, compound concentration 10 uM, replicate 1
[4] = 12 h, 10 µM, compound concentration 10 uM, replicate 2
[5] = 24 h, 1 µM, compound concentration 1 uM, replicate 1
[6] = 24 h, 1 µM, compound concentration 1 uM, replicate 2
[7] = 24 h, 10 µM, compound concentration 10 uM, replicate 1
[8] = 24 h, 10 µM, compound concentration 10 uM, replicate 2
[9] = 48 h, 1 µM, compound concentration 1 uM, replicate 1
[10] = 48 h, 1 µM, compound concentration 1 uM, replicate 2
[11] = 48 h, 10 µM, compound concentration 10 uM, replicate 1
[12] = 48 h, 10 µM, compound concentration 10 uM, replicate 2

For `COc1cc2nc(N3CCN(C(=O)c4ccco4)CC3)nc(N)c2cc1OC.Cl` [PRAZOSIN HYDROCHLORIDE], the “Population Apoptotic (%)” value [1] was 32%, the “Population Fragmented Nuclei (%)” value [1] was 10% and the “Population Healthy Nuclei (%)” value [1] was 77%. For the same compound, the “Population Hoechst High Intensity Objects (%)” value [1] was 6%, the “Population Membrane Permeable-Phenotype (%)” value [1] was 0% and the “Population Mitochondria Different-Phenotype (%)” value [1] was 35%. For the same compound, the “Population Mitotic Cells (%)” value [1] was 67%, the “Population Normal (%)” value [1] was 93% and the “Population Pyknosed Nuclei (%)” value [1] was 11%. For the same compound, the “Population Tubulin-Different-Phenotype (%)” value [1] was 23%, the “Total Cell Count” value [1] was 448 and the “Population Apoptotic (%)” value [2] was 56%. For the same compound, the “Population Fragmented Nuclei (%)” value [2] was 6%, the “Population Mitochondria Different-Phenotype (%)” value [2] was 66% and the “Population Mitotic Cells (%)” value [2] was 43%. The “Population Pyknosed Nuclei (%)” value [2] was 16%, the “Population Tubulin-Different-Phenotype (%)” value [2] was 22% and the “Total Cell Count” value [2] was 290. The “Population Apoptotic (%)” value [3] was 38%, the “Population Fragmented Nuclei (%)” value [3] was 9% and the “Population Healthy Nuclei (%)” value [3] was 75%. For the same compound, the “Population Hoechst High Intensity Objects (%)” value [3] was 10%, the “Population Membrane Permeable-Phenotype (%)” value [3] was 0% and the “Population Mitochondria Different-Phenotype (%)” value [3] was 62%. For the same compound, the “Population Mitotic Cells (%)” value [3] was 61%, the “Population Normal (%)” value [3] was 89% and the “Population Pyknosed Nuclei (%)” value [3] was 14%. For the same compound, the “Population Tubulin-Different-Phenotype (%)” value [3] was 45%, the “Total Cell Count” value [3] was 348 and the “Population Apoptotic (%)” value [4] was 55%. For the same compound, the “Population Fragmented Nuclei (%)” value [4] was 5%, the “Population Healthy Nuclei (%)” value [4] was 77% and the “Population Hoechst High Intensity Objects (%)” value [4] was 9%. For the same compound, the “Population Mitochondria Different-Phenotype (%)” value [4] was 61%, the “Population Mitotic Cells (%)” value [4] was 44% and the “Population Normal (%)” value [4] was 90%. The “Population Pyknosed Nuclei (%)” value [4] was 16%, the “Population Tubulin-Different-Phenotype (%)” value [4] was 25% and the “Total Cell Count” value [4] was 404. The “Population Apoptotic (%)” value [5] was 38%, the “Population Fragmented Nuclei (%)” value [5] was 9% and the “Population Healthy Nuclei (%)” value [5] was 82%. The “Population Hoechst High Intensity Objects (%)” value [5] was 3%, the “Population Membrane Permeable-Phenotype (%)” value [5] was 0% and the “Population Mitochondria Different-Phenotype (%)” value [5] was 25%. For the same compound, the “Population Mitotic Cells (%)” value [5] was 61%, the “Population Normal (%)” value [5] was 96% and the “Population Pyknosed Nuclei (%)” value [5] was 7%. The “Population Tubulin-Different-Phenotype (%)” value [5] was 10%, the “Total Cell Count” value [5] was 660 and the “Population Apoptotic (%)” value [6] was 51%. The “Population Healthy Nuclei (%)” value [6] was 80%, the “Population Hoechst High Intensity Objects (%)” value [6] was 5% and the “Population Mitochondria Different-Phenotype (%)” value [6] was 45%. For the same compound, the “Population Mitotic Cells (%)” value [6] was 48%, the “Population Normal (%)” value [6] was 94% and the “Population Pyknosed Nuclei (%)” value [6] was 10%. For the same compound, the “Population Tubulin-Different-Phenotype (%)” value [6] was 16%, the “Total Cell Count” value [6] was 364 and the “Population Apoptotic (%)” value [7] was 50%. The “Population Fragmented Nuclei (%)” value [7] was 12%, the “Population Healthy Nuclei (%)” value [7] was 77% and the “Population Hoechst High Intensity Objects (%)” value [7] was 5%. The “Population Membrane Permeable-Phenotype (%)” value [7] was 0%, the “Population Mitochondria Different-Phenotype (%)” value [7] was 40% and the “Population Mitotic Cells (%)” value [7] was 50%. For the same compound, the “Population Normal (%)” value [7] was 94%, the “Population Pyknosed Nuclei (%)” value [7] was 9% and the “Population Tubulin-Different-Phenotype (%)” value [7] was 32%. The “Total Cell Count” value [7] was 463, the “Population Apoptotic (%)” value [8] was 54% and the “Population Fragmented Nuclei (%)” value [8] was 11%. For the same compound, the “Population Healthy Nuclei (%)” value [8] was 78%, the “Population Membrane Permeable-Phenotype (%)” value [8] was 1% and the “Population Mitochondria Different-Phenotype (%)” value [8] was 42%. For the same compound, the “Population Mitotic Cells (%)” value [8] was 45%, the “Population Pyknosed Nuclei (%)” value [8] was 10% and the “Population Tubulin-Different-Phenotype (%)” value [8] was 20%. The “Total Cell Count” value [8] was 534, the “Population Apoptotic (%)” value [9] was 36% and the “Population Fragmented Nuclei (%)” value [9] was 17%. For the same compound, the “Population Healthy Nuclei (%)” value [9] was 76%, the “Population Hoechst High Intensity Objects (%)” value [9] was 1% and the “Population Membrane Permeable-Phenotype (%)” value [9] was 1%. For the same compound, the “Population Mitochondria Different-Phenotype (%)” value [9] was 16%, the “Population Mitotic Cells (%)” value [9] was 63% and the “Population Normal (%)” value [9] was 98%. For the same compound, the “Population Pyknosed Nuclei (%)” value [9] was 5%, the “Population Tubulin-Different-Phenotype (%)” value [9] was 8% and the “Total Cell Count” value [9] was 1114. For the same compound, the “Population Apoptotic (%)” value [10] was 38%, the “Population Fragmented Nuclei (%)” value [10] was 16% and the “Population Hoechst High Intensity Objects (%)” value [10] was 2%. The “Population Membrane Permeable-Phenotype (%)” value [10] was 0%, the “Population Mitochondria Different-Phenotype (%)” value [10] was 23% and the “Population Mitotic Cells (%)” value [10] was 61%. The “Population Normal (%)” value [10] was 97%, the “Population Pyknosed Nuclei (%)” value [10] was 6% and the “Population Tubulin-Different-Phenotype (%)” value [10] was 9%. For the same compound, the “Total Cell Count” value [10] was 636, the “Population Apoptotic (%)” value [11] was 33% and the “Population Fragmented Nuclei (%)” value [11] was 17%. The “Population Healthy Nuclei (%)” value [11] was 75%, the “Population Hoechst High Intensity Objects (%)” value [11] was 4% and the “Population Membrane Permeable-Phenotype (%)” value [11] was 2%. For the same compound, the “Population Mitochondria Different-Phenotype (%)” value [11] was 32%, the “Population Mitotic Cells (%)” value [11] was 66% and the “Population Normal (%)” value [11] was 95%. For the same compound, the “Population Pyknosed Nuclei (%)” value [11] was 7%, the “Population Tubulin-Different-Phenotype (%)” value [11] was 17% and the “Total Cell Count” value [11] was 693. For the same compound, the “Population Apoptotic (%)” value [12] was 23%, the “Population Fragmented Nuclei (%)” value [12] was 14% and the “Population Healthy Nuclei (%)” value [12] was 78%. The “Population Membrane Permeable-Phenotype (%)” value [12] was 1%, the “Population Mitochondria Different-Phenotype (%)” value [12] was 21% and the “Population Mitotic Cells (%)” value [12] was 76%. The “Population Tubulin-Different-Phenotype (%)” value [12] was 11% and the “Total Cell Count” value [12] was 778.
